Legend:
[1] = molecular target: Protein-S-isoprenylcysteine O-methyltransferase (Homo sapiens, UniProt O60725); test: Inhibition of human isoprenylcysteine carboxyl methyltransferase expressed in yeast His10myc3N-Icmt membranes using AFC substrate and [14C]-SAM and incubated for 30 mins by liquid scintillation counting based methyltransferase vapor diffusion assay; assay type: cell membranes
Method in brief: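 Crude yeast membranes (5 µg) in Tris-HCl 100 mM pH 7.4 with AFC 10 µM and [14C]-SAM 60 µM, compound at increasing concentrations, 5% DMSO; 37 °C 30 min, stopped with NaOH/SDS. Released radioactivity captured on filter paper over 2.5 h and counted. IC50 from specific activity (pmol/mg/min) versus concentration; three separate experiments in duplicate.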

[2] = Growth inhibition of human MIAPaCa2 cells expressing K-Ras G12C mutant after 5 days by MTT assay; assay type: functional, cell-based; details: MIA PaCa-2, 120 h
Method in brief: (§1)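 MTT read-out; 1,000 cells per well seeded the day before, then medium replaced with inhibitor at increasing concentrations, 0.5% DMSO constant; 5 days at 37 °C. MTT (5 mg/mL solution) added for a further 4 h, formazan dissolved in DMSO, absorbance at 590 nm; mean absorbance per concentration plotted.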

[3] = Growth inhibition of human PANC1 cells expressing K-Ras G12D mutant after 5 days by MTT assay; assay type: functional, cell-based; details: PANC-1, 120 h; method in brief: as §1

Chain of Protein-S-isoprenylcysteine O-methyltransferase (O60725 whole entry, the tested form may be a part): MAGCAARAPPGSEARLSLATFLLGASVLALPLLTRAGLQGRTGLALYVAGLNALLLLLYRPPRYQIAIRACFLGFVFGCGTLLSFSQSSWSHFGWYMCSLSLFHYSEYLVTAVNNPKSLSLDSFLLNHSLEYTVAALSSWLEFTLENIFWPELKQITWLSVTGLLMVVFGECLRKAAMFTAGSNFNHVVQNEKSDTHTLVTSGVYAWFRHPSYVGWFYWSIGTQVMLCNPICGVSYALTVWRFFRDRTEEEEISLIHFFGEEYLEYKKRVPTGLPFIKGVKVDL

IC50 [1]	SMILES	IC50 [2]	IC50 [3]
0.4 µM	COC(=O)CCSC/C=C(\C)CCn1cc(CCc2ccc(-c3ccccc3)cc2)nn1	–	–
–	c1csc(C(=C2CCOCC2)c2ccc3ccccc3c2)c1	31.9 µM	78 µM
18 µM	Oc1c(C(c2cccs2)C2CCOCC2)ccc2ccccc12 (stereo not drawn)	–	–
7.7 µM	Oc1c(C(=C2CCOCC2)c2cccs2)ccc2ccccc12	–	–
> 50 µM	c1ccc(C(=C2CCOCC2)c2cccs2)cc1	–	–
14 µM	Oc1c(C(c2cccs2)C2CCOCC2)ccc2cccnc12 (stereo not drawn)	–	–
> 50 µM	OC(c1ccccc1)(c1cccs1)C1CCOCC1 (stereo not drawn)	–	–
> 50 µM	CN1CCC(C(c2ccc3ccccc3c2)c2cccs2)CC1 (stereo not drawn)	–	–
> 50 µM	c1ccc(C(=C2CCOCC2)c2ccc3ccccc3c2)cc1	–	–
> 50 µM	O=C(c1ccc2ccccc2c1)C1CCOCC1	–	–
> 50 µM	c1ccc2cc(CC3CCOCC3)ccc2c1	–	–

SMILES	IC50 [1]	IC50 [2]	IC50 [3]
c1csc(C(c2ccc3ccccc3c2)C2CCNCC2)c1 (stereo not drawn)	> 50 µM	–	–

From ChEMBL document CHEMBL3822411, “Non-Substrate Based, Small Molecule Inhibitors of the Human Isoprenylcysteine Carboxyl Methyltransferase” (Medchemcomm, 2016)
